# From PubChem
# The entries come from a sample that favours hits as a whole.
# INS promoter act: activators of insulin promoter-driven GFP, primary screen, imaging, TRM-6 cells, eGFP reporter, cell count; plate-scaled: unstimulated 0, stimulated control 100; actives 0.81% (n = 130,000); activation, % at 2 µM;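 active = activation at 2 µM above a set limit, confirmed on inspection of the cell images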;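 note: share of cells whose green reporter signal exceeds an intensity cutoff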
#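 Test system: human fetal islet-derived TRM-6 cells with tamoxifen-inducible insulin promoter–eGFP reporter. Compound dosing: 2 µM final, single concentration. Incubation: tamoxifen pre-incubation 15 h overnight, then compound exposure 48 h at 37 °C. Signal: fixed-cell fluorescence microscopy, eGFP plus Hoechst.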
# Hits are given with their value; 0 = inactive.
SMILES,INS promoter act
CS(=O)(=O)c1ccc(S(=O)CC(=O)OCc2ccccc2)c([N+](=O)[O-])c1 (stereo not drawn),0
CN(C)c1ccc(/C=C/c2ccncc2)cc1,87
O=C(c1ccc(Cl)c(S(=O)(=O)N2CCOCC2)c1)N1CCN(Cc2ccccc2)CC1,0
COc1cccc(CNC(=O)C2CCN(S(=O)(=O)N3CCC4(CC3)OCCO4)CC2)c1,0
O=C(Nc1nnc(-c2ccc(F)cc2)o1)c1cccc([N+](=O)[O-])c1,0
CC[n+]1c(/C=C(\C)Nc2ccccc2)sc2ccccc21,0
CCOc1ccc(N(C(=O)Cn2nnc3ccccc32)C(C(=O)NC(C)(C)CC)c2cccn2C)cc1 (stereo not drawn),462
Cc1ccnc(SCC(=O)O)n1,0
Cc1cccc(NC(=O)C2CCCN(S(=O)(=O)c3cccc4nsnc34)C2)c1 (stereo not drawn),0
Clc1ccc(Cc2ccc(SCc3ccccc3)nn2)c(Cl)c1,0
Cc1cc(S(=O)(=O)NC2CCCCC2)ccc1OCC(=O)NCc1ccccn1,0
O=S(NC1CCCCC1)C12CC3CC(CC(C3)C1)C2 (stereo not drawn),0
COC(=O)c1ccc(OC)c(CSc2nnc(-c3ccc(C(C)(C)C)cc3)o2)c1,508.3
Cc1cc(S(=O)(=O)N(Cc2cccs2)Cc2ccccc2F)ccc1-n1cnnn1,0
O=C(Nc1ccc(Br)cc1)c1ccco1,557.1
COC(=O)c1ccccc1NC(=S)N(Cc1ccc2c(c1)OCO2)Cc1cc2ccc(OC)cc2[nH]c1=O,0
Cc1c(Cl)cccc1NC(=O)CN1CCC(C(O)(c2ccccc2)c2ccccc2)CC1,0
CC1(C)CC(CC(=O)Nc2ccccc2[N+](=O)[O-])C(=O)O1 (stereo not drawn),0
COc1cccc(-c2cc(C(=O)NCCc3ccccc3)no2)c1,0
COc1ccccc1C/C(N)=N/OC(=O)c1cccc([N+](=O)[O-])c1C,0
CCOc1ccccc1-n1c(SCC(N)=O)nnc1-c1ccccc1,154
Cc1cc(C)c(S(C)(=O)=O)c(N(C)N)n1,0
CCCn1c(Nc2ccccc2)nc2ccccc21,0
CCCC(C(=O)NC1CCCCC1)N(Cc1ccco1)C(=O)CNS(=O)(=O)c1ccccc1 (stereo not drawn),77
COc1ccc(CNC(=O)C(c2ccco2)N(C(=O)c2ccccn2)c2ccccc2)cc1 (stereo not drawn),0
SMILES,INS promoter act
CCOC(=O)c1c(C)oc2ccc(NS(=O)(=O)c3ccc4c5c(cccc35)C(=O)N4)cc12,506.3
Fc1ccccc1-c1n[nH]c(=S)n1CC1CCCO1 (stereo not drawn),0
O=C(CN1C(=O)C2CC=CCC2C1=O)NC1CCCc2ccccc21 (stereo not drawn),83
CC(C)Cn1c(SCC(=O)N2CCCCC2)nc2ccccc2c1=O,0
O=C(NCc1ccccn1)c1ccc(Br)s1,529
Cc1cc(NC(=O)c2cc3n(n2)C(C(F)(F)F)CC(c2ccco2)N3)n(-c2ccccc2)n1 (stereo not drawn),0
COc1ccc(Br)cc1C(=O)O,0
Fc1ccc(COc2ccc(Cl)cc2/C=N/Nc2nc(N3CCCC3)nc(N3CCCC3)n2)cc1,658.3
CN1C(=O)/C(=C/c2ccccc2OCc2cccc(F)c2)N(C)C1=S,0
CSc1ncc(F)c(N(CCO)CCO)n1,0
C/C=C/c1ccc(OCCn2cncn2)c(OC)c1,0
O=C(COCc1nc2ccccc2c(=O)[nH]1)NCC1CCCCC1,486.2
NS(=O)(=O)c1ccc(NCc2cc(Cl)ccc2OCc2ccc(F)cc2)cc1,0
Cc1cc(C)n(CC(O)CN2c3ccccc3Sc3ccccc32)n1 (stereo not drawn),209.1
COC(=O)COc1ccc(S(=O)(=O)Nc2ccc3c(c2)OCO3)cc1Cl,0
CCOc1ccc(OCC)c(NC(=O)CN2CCC(NC(=O)c3cccc(F)c3)CC2)c1,0
CC(C)CC(=O)Nc1nnc(SCC(=O)NCc2ccc3c(c2)OCO3)s1,0
C=CCn1c(=O)c2ccccc2n2c(SCC(N)=O)nnc12,0
Cc1cccc(OCC(O)CNC(=O)c2ccccc2C(=O)O)c1 (stereo not drawn),0
Cc1ccccc1Nc1ncccc1C(=O)N1CCOCC1,0
O=C(Nc1ccccc1N1CCOCC1)c1ccccc1NS(=O)(=O)c1ccc(F)cc1,0
COc1ccccc1NC(=O)CNS(=O)(=O)c1ccccc1,0
CCc1nc2sc3c(c2c(=O)o1)CCCC3,0
CCOc1nc(SC(C(C)=O)C(=O)Nc2ccccc2)nc(N(C)C)n1 (stereo not drawn),0
Cc1cccc(NC(=O)C2c3ccccc3Oc3ccccc32)n1,0
CC1=C(C(=O)NCCN2CCN(C)CC2)C2(CCC(C)CC2)OC1=O (stereo not drawn),0
Cc1cc(C)n(-c2cc(N3CCN(S(=O)(=O)c4ccc(Cl)cc4)CC3)ccc2[N+](=O)[O-])n1,0
COc1ccccc1NC(=O)CSc1nnc(-c2ccco2)n1Cc1ccco1,0
